In ChEMBL document CHEMBL4368918, “Structure-Based Design of Inhibitors Selective for Human Proteasome β2c or β2i Subunits” (J Med Chem, 2019):
Active and inactive are the calls of the source. The calls are words filed in the database; no cut-off is given here.

Tests used:
[1] = target: Proteasome Macropain subunit (Homo sapiens) (UniProt P49721); conditions: Raji, Lysate, 1 uM
[2] = target: T1, Proteasome subunit beta type-9 (Homo sapiens, UniProt P28065); assay: Inhibition of 20S immunoproteasome beta 1 in human RPMI8226 cell lysates after 1 hr by coomassie brilliant blue staining-based fluorescence assay; format: subcellular, Lysate
T1 sequence (P28065 whole entry): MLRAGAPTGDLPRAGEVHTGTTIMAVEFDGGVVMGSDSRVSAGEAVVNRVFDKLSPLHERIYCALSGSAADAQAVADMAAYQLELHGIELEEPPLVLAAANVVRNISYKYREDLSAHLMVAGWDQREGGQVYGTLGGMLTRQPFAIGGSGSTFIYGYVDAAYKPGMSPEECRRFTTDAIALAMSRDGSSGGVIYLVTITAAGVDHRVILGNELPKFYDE
In short: (§1)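 Living RPMI-8226 cells were grown in RPMI-1640 with 10% FCS. Cells at (5–8)×10⁵ cells/mL were exposed to inhibitor for 1 h at 37 °C, washed in PBS and lysed on ice for 1 h in digitonin/ATP buffer. Residual activity was read by cocktail-ABP labeling, SDS-PAGE and fluorescence densitometry relative to mock, with Coomassie staining correcting for loading. IC50 came from three independent experiments.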

[3] = target: T2, Proteasome subunit beta type-8 (Homo sapiens, UniProt P28062); assay: Inhibition of 20S immunoproteasome beta 5 in human Raji cell lysates after 1 hr by competitive ABPP assay; format: subcellular, Lysate
T2 sequence (P28062 whole entry): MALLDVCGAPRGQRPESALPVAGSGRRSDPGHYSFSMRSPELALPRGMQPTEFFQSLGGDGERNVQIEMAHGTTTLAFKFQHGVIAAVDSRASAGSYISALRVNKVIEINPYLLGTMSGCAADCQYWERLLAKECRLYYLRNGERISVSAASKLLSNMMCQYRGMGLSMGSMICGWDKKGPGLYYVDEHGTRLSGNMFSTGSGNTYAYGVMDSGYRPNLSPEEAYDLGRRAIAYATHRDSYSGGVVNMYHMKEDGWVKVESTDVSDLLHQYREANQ

[4] = target: T2, Proteasome subunit beta type-8; assay: Inhibition of 20S immunoproteasome beta 5 in human RPMI8226 cell lysates after 1 hr by coomassie brilliant blue staining-based fluorescence assay; format: subcellular, Lysate
In short: as §1

[5] = target: T3, Proteasome subunit beta type-10 (Homo sapiens, UniProt P40306); assay: Inhibition of 20S immunoproteasome beta 2 in human RPMI8226 cell lysates after 1 hr by coomassie brilliant blue staining-based fluorescence assay; format: subcellular, Lysate
T3 sequence (P40306 whole entry): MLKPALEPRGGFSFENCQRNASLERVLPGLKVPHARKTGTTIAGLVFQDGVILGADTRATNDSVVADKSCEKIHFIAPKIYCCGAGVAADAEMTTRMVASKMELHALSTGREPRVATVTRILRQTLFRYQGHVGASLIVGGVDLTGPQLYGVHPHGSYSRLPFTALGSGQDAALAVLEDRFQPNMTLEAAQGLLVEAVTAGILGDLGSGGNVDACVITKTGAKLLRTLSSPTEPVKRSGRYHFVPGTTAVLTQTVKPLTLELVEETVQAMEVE

[6] = target: T4, Proteasome subunit beta type-10 (Homo sapiens) (UniProt P40306); assay: Inhibition of Morp-Ala-Tyr(O-C2H4-BODIPY(FL))-1-DecAla-EK binding to immunoproteasome beta 2 in human Raji cell lysates at 0.1 uM by competitive ABPP assay; format: subcellular; conditions: Lysate
T4 sequence (whole entry): T3 sequence (P40306 whole entry)
In short: (§2)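 Raji lysate was preincubated with inhibitor, then labeled with the BODIPY(FL) probe alone. β2i labeling was read by in-gel fluorescence at Cy2 settings after SDS-PAGE.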

[7] = target: T4, Proteasome subunit beta type-10 (Homo sapiens); assay: Inhibition of Morp-Ala-Tyr(O-C2H4-BODIPY(FL))-1-DecAla-EK binding to 20S immunoproteasome beta 2 in human Raji cell lysates at 1 uM in presence of 3-probe mixture by competitive ABPP assay; format: subcellular; conditions: Lysate
[8] = target: T3, Proteasome subunit beta type-10; assay: Inhibition of 20S immunoproteasome beta 2 in human Raji cell lysates after 1 hr by competitive ABPP assay; format: subcellular, Lysate
[9] = target: T4, Proteasome subunit beta type-10 (Homo sapiens); assay: Inhibition of Morp-Ala-Tyr(O-C2H4-BODIPY(FL))-1-DecAla-EK binding to immunoproteasome beta 2 in human Raji cell lysates at 0.3 uM by competitive ABPP assay; format: subcellular; conditions: Lysate
In short: as §2

[10] = target: Proteasome Macropain subunit (Homo sapiens) (UniProt P49721); assay: Inhibition of Morp-Ala-Tyr(O-C2H4-BODIPY(FL))-1-DecAla-EK binding to 20S constitutive proteasome beta 2 in human Raji cell lysates at 0.3 uM in presence of 3-probe mixture by competitive ABPP assay; format: subcellular; conditions: Lysate
[11] = target: T1, Proteasome subunit beta type-9; assay: Inhibition of 20S immunoproteasome beta 1 in human Raji cell lysates after 1 hr by competitive ABPP assay; format: subcellular, Lysate
In short: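 Raji cells were sonicated in 3 volumes of Tris pH 7.5 lysis buffer containing DTT, MgCl₂, sucrose, 2 mM ATP and 0.05% digitonin. Lysate (5 μg protein, in buffer with 2 mM ATP and glycerol) was preincubated with inhibitor for 1 h at 37 °C, then with a cocktail of three fluorescent ABPs for 1 h. […] In-gel fluorescence densitometry was normalized to mock. IC50 came from the mean of three experiments.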

[12] = target: T5, Proteasome Macropain subunit MB1 (Homo sapiens, UniProt P28074); assay: Inhibition of 20S constitutive proteasome beta 5 chymotrypsin-like activity in human RPMI8226 cell lysates after 1 hr by coomassie brilliant blue staining-based fluorescence assay; format: subcellular, Lysate
T5 sequence (P28074 whole entry): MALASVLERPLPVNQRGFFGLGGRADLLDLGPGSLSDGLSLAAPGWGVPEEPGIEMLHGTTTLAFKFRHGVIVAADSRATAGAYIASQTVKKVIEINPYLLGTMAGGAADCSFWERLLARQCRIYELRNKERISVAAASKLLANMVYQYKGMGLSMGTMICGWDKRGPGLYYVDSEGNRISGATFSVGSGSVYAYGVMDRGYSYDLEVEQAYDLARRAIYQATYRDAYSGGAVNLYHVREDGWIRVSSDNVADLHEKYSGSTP
In short: as §1, with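 “Cells” for “Living RPMI-8226 cells were grown in RPMI-1640 with 10% FCS. Cells”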

[13] = target: T3, Proteasome subunit beta type-10; assay: Inhibition of 20S immunoproteasome beta 2 (unknown origin) by cell based ABPP assay
In short: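 Living RPMI-8226 cells, (5–8) ×10^5 cells/mL, exposed to inhibitor 1 h at 37 °C, washed, lysed in digitonin buffer 1 h on ice; residual activity labelled with cocktail ABPs, SDS-PAGE in-gel fluorescence, bands divided by mock, Coomassie staining to correct loading. IC50 from mean of three independent experiments.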

[14] = target: T4, Proteasome subunit beta type-10 (Homo sapiens); assay: Inhibition of Morp-Ala-Tyr(O-C2H4-BODIPY(FL))-1-DecAla-EK binding to 20S immunoproteasome beta 2 in human Raji cell lysates at 0.3 uM in presence of 3-probe mixture by competitive ABPP assay; format: subcellular; conditions: Lysate

Row | SMILES | inhibition [1] | IC50 [2] [nM] | IC50 [3] [nM] | IC50 [4] [nM] | IC50 [5] [nM] | inhibition [6] | inhibition [7] | IC50 [8] [nM] | inhibition [9] | inhibition [10] | IC50 [11] [nM] | IC50 [12] [nM] | IC50 [13] [nM] | inhibition [14]
1 | CC(C)C[C@H](NC(=O)[C@H](Cc1ccccc1)N=[N+]=[N-])C(=O)N[C@@H](CC(C)C)C(=O)N[C@H](/C=C/S(C)(=O)=O)Cc1ccc(CN)cc1 | Active | > 10000 | 1170 | > 10000 | 410 | Active | Active | 20 |  |  |  |  |  | 
2 | CC(C)C[C@H](NC(=O)[C@H](Cc1ccccc1)N=[N+]=[N-])C(=O)N[C@@H](C)C(=O)N[C@H](/C=C/S(C)(=O)=O)Cc1ccc(CN)cc1 |  |  |  | > 10000 | > 10000 |  |  | 140 | Active | Active | > 100000 | > 10000 | 325 | Active
